These results are taken from ChEMBL document CHEMBL1138950, “Benzimidazole derivatives bearing substituted biphenyls as hepatitis C virus NS5B RNA-dependent RNA polymerase inhibitors: structure-activity relationship studies and identification of a potent and highly selective inhibitor JTK-109” (J Med Chem, 2006).

By inhibition is commonly meant the share of the control response that was lost under treatment. As usually defined, the IC50 is the concentration at which inhibition is half-maximal. High values mean weaker potency in that assay, low ones greater potency in that assay. What is called EC50 is the concentration at which the effect is half-maximal. Read a low EC50 as greater potency. As a reminder, the CC50 is the concentration at which the toxic effect on the cells reaches its halfway point. Low values mean greater toxicity to the cells, high ones lower toxicity to the cells. By logD is commonly meant the decadic logarithm of the distribution of all forms, ionised or not, between an organic phase and buffer at a given pH. Higher therefore signals a more lipophilic compound. As usually defined, the Papp is a coefficient for how fast a substance crosses the barrier.

Structures are written as SMILES.

Series [1] concerns Hepatitis C virus. Description: Inhibition of HCV subgenomic RNA replication in Huh5-2 cells at 10 uM after 48 hrs by replicon assay. The series is classed as functional, Hepacivirus hominis. Conditions: Huh-5-2, 48 h.
The target of series [2] is RNA-directed RNA polymerase (Hepacivirus hominis, UniProt O39930). Description: Inhibition of HCV 1b BK six His-tagged C-terminal truncated 544 amino acid NS5B RNA dependent RNA polymerase. Set-up: species or system Hepatitis C virus subtype 1b. The essentials: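 HCV genotype 1b (BK) NS5B lacking 47 C-terminal residues, His6-tagged, E. coli-expressed; 7 nM enzyme with 5 µg HCV 3′X RNA template-primer, 50 µM each ATP/GTP/CTP, 2 µM UTP plus [3H]-UTP; pH 7.5 Tris, 5 mM MgCl2. Compounds in DMSO (5% final). 60 min at 25 °C; TCA-precipitable radioactivity read. Triplicate, mean of three experiments.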
RNA-directed RNA polymerase, sequence (O39930 whole entry, the tested form may be a part): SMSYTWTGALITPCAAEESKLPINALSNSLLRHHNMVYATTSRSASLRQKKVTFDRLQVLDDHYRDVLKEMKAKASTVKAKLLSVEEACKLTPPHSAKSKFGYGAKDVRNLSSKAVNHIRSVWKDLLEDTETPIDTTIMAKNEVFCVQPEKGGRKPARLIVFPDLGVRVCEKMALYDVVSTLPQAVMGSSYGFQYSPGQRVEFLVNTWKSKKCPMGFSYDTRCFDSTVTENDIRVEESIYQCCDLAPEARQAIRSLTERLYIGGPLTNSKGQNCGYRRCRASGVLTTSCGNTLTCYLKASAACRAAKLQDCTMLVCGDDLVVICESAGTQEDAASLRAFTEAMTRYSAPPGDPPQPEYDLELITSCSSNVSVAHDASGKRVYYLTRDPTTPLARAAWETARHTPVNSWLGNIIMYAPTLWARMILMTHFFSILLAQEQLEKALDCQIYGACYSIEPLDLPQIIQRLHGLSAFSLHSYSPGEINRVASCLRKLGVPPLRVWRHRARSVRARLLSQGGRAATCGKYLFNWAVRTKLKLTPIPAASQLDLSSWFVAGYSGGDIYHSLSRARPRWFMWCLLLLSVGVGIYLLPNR

Series [3] deals with Hepatitis C virus. In words: Inhibition of HCV subgenomic RNA replication in Huh5-2 cells after 48 hrs by replicon assay. It counts as functional, organism-based, Hepacivirus hominis. Conditions: Huh-5-2, 48 h. The gist of the method: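 Huh-5-2 cells (Huh-7-derived, genotype 1b subgenomic replicon with luciferase reporter) seeded at 5 × 10^3 per well in DMEM with 10% FBS, 37 °C, 5% CO2; compounds added next day, 48 h exposure; luciferase activity read. EC50 is the concentration reducing replication by 50%. Triplicate, mean of three experiments.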

Another series has as its system Huh-5-2. Description: Viability of Huh5-2 cells by MTT assay. It counts as functional. Conditions: Homo sapiens. In general terms: Tetrazolium dyes change colour on reduction, which living cells bring about.
Series [4] can be described thus: Therapeutic index, CC50 for viability of Huh5-2 cells/EC50 for inhibition of HCV subgenomic RNA replication. To be noted: human, read-out: Ratio CC50/EC50. The series is classed as cell-based, Huh-5-2.
Series [5] can be described thus: Plasma concentration in rat at 30 mg/kg, po after 1 hr. Set-up: dose 30 mg/kg, route oral. It counts as ADME, organism-based. The essentials: (§1)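 Rats dosed orally at 30 mg/kg; plasma sampled at 1 and 2 h; n = 2 or 3.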
Series [6] is described as follows: Plasma concentration in rat at 30 mg/kg, po after 2 hrs. It counts as ADME, organism-based. Set-up: dose 30 mg/kg, route oral. The gist of the method: as §1
Series [7] in a line: Distribution coefficient, log D at pH 7.2. It counts as physicochemical. To be noted: octanol/water.
A short description of series [8]: Apparent permeability in Caco-2 cells. The series is classed as ADME, cell-based. To be noted: human. (Caco-2 monolayers are a common model of the intestinal barrier.)

For `Cc1nc(COc2ccc(-c3nc4cc(C(=O)O)ccc4n3C3CCCCC3)cc2)c(-c2ccc(Cl)cc2)o1`, the inhibition at 10 µM in the series with Hepatitis C virus [1] was determined as 30%. The compound further displayed a half-maximal inhibitory concentration (IC50) in [2] of 580 nM. The EC50 in the series on Hepatitis C virus [3] was > 10000 nM. This compound returned a 50% cytotoxic concentration (CC50) with Huh-5-2 of 39000 nM.
Take `CC(=O)Nc1ccc(-c2ccc(Cl)cc2)c(COc2ccc(-c3nc4cc(C(=O)O)ccc4n3C3CCCCC3)c(F)c2)c1`: in series [2], the concentration for half-maximal inhibition (IC50) was found to be 14 nM. Further, the midpoint of the response in the series with Hepatitis C virus [3], the EC50, lay at 460 nM. In the series with Huh-5-2, this compound had a 50% cytotoxic concentration (CC50) of 24000 nM. Moreover, the selectivity ratio in [4] turned out to be 52. In series [5], the concentration at 1 h came to 1000 nM. Further, in [6], the concentration at 2 h was 300 nM.
`CCCNC(=O)c1ccc(-c2ccc(Cl)cc2)c(COc2ccc(-c3nc4cc(C(=O)O)ccc4n3C3CCCCC3)c(F)c2)c1` had a half-maximal inhibitory concentration (IC50) in [2] of 21 nM. This compound also gave a 50% effective concentration (EC50) with Hepatitis C virus [3] of 380 nM. This compound registered a cytotoxic concentration (CC50) in the series with Huh-5-2 of 24000 nM. Moreover, the selectivity ratio in series [4] was found to be 63. The concentration at 1 h in series [5] is 1300 nM. The compound further showed a concentration at 2 h in series [6] of 600 nM.
`O=C(O)c1ccc(-c2ccc(Cl)cc2COc2ccc(-c3nc4cc(C(=O)O)ccc4n3C3CCCCC3)cc2)cc1`: the pH-dependent lipophilicity (logD) in series [7] came out at 3.26. Besides, the Papp in series [8] amounted to 23.4 ×10⁻⁶ cm/s. In addition, the IC50 in [2] was 58 nM. The half-maximal effective concentration (EC50) with Hepatitis C virus [3] was > 10000 nM. Moreover, in the series on Huh-5-2, the 50% cytotoxic concentration (CC50) was > 50000 nM.
As for `CC(=O)N(C)c1ccc(-c2ccc(Cl)cc2)c(COc2ccc(-c3nc4cc(C(=O)O)ccc4n3C3CCCCC3)c(F)c2)c1`, it took 16 nM to reach half-maximal inhibition in series [2] (IC50). This compound returned a concentration for a half-maximal effect (EC50) in the series with Hepatitis C virus [3] of 150 nM. Further, in the series on Huh-5-2, the CC50 amounted to 26000 nM. Further, the selectivity ratio in series [4] was determined as 173. Besides, in [5], the concentration at 1 h was found to be 900 nM. This compound displayed a concentration at 2 h in series [6] of 1100 nM.
The compound `CC(C)NC(=O)c1ccc(-c2ccc(Cl)cc2)c(COc2ccc(-c3nc4cc(C(=O)O)ccc4n3C3CCCCC3)c(F)c2)c1` yielded an IC50 in series [2] of 13 nM. In the series on Hepatitis C virus [3], this compound gave an EC50 of 200 nM. The compound further yielded a CC50 in the series with Huh-5-2 of 22000 nM. Besides, in series [4], the selectivity ratio turned out to be 110. The compound also had a concentration at 1 h in [5] of 1100 nM. In [6], the concentration at 2 h came out at 300 nM.
For `CCN(C(C)=O)c1ccc(-c2ccc(Cl)cc2)c(COc2ccc(-c3nc4cc(C(=O)O)ccc4n3C3CCCCC3)c(F)c2)c1`, the IC50 in series [2] came to 19 nM. This compound also came in with a concentration for a half-maximal effect (EC50) in the series with Hepatitis C virus [3] of 140 nM. In the series on Huh-5-2, this compound registered a CC50 of 25000 nM. For the same compound, in [4], the selectivity ratio stood at 179. In addition, the concentration at 1 h in series [5] was 1500 nM. Moreover, the concentration at 2 h in series [6] was found to be 800 nM.
Regarding `CN(C)C(=O)c1ccc(-c2ccc(Cl)cc2)c(COc2ccc(-c3nc4cc(C(=O)O)ccc4n3C3CCCCC3)c(F)c2)c1`, the IC50 in series [2] came out at 12 nM. Moreover, it took 160 nM to reach a half-maximal effect in the series with Hepatitis C virus [3] (EC50). Also, the midpoint of cytotoxicity with Huh-5-2, the CC50, lay at 26000 nM. Moreover, in series [4], the selectivity ratio is 163. Also, in [5], the concentration at 1 h was 1600 nM. For the same compound, the concentration at 2 h in [6] was determined as 1800 nM.
Compound `CNC(=O)c1ccc(-c2ccc(Cl)cc2)c(COc2ccc(-c3nc4cc(C(=O)O)ccc4n3C3CCCCC3)c(F)c2)c1` returned a 50% inhibitory concentration (IC50) in series [2] of 12 nM. This compound also had a half-maximal effective concentration (EC50) with Hepatitis C virus [3] of 360 nM. Further, the midpoint of cytotoxicity in the series on Huh-5-2, the CC50, lay at 25000 nM. Moreover, in [4], the selectivity ratio turned out to be 69. The concentration at 1 h in series [5] amounted to 700 nM. In [6], the concentration at 2 h is 500 nM.
In [2], `O=C(O)c1ccc2c(c1)nc(-c1ccc(OCc3cc(C(=O)N4CCOCC4)ccc3-c3ccc(Cl)cc3)cc1F)n2C1CCCCC1` came in with an IC50 of 14 nM. In addition, in the series with Hepatitis C virus [3], the half-maximal effective concentration (EC50) came out at 280 nM. For the same compound, the CC50 in the series with Huh-5-2 worked out at 25000 nM. Further, in series [4], the selectivity ratio is 89. Further, the concentration at 1 h in series [5] was determined as 1100 nM. Besides, the concentration at 2 h in series [6] came to 500 nM.
Consider `O=C(O)c1ccc2c(c1)nc(-c1ccc(OCc3cc(C(=O)N4CCCCC4)ccc3-c3ccc(Cl)cc3)cc1F)n2C1CCCCC1`, for which, in series [2], it took 18 nM to reach half-maximal inhibition (IC50). Moreover, the EC50 in the series on Hepatitis C virus [3] worked out at 270 nM. Besides, the CC50 in the series with Huh-5-2 came out at 24000 nM. Also, in series [4], the selectivity ratio worked out at 89. The compound further returned a concentration at 1 h in [5] of 2200 nM. The concentration at 2 h in series [6] came out at 700 nM.
